Source: PubChem
Hits are enriched below; roughly 2.3% of the tested compounds scored in any of these assays.
TRPC4 potent – allosterically enhances the mouse TRPC4 cation channel | Q9QUQ5 | HEK293 TRPC4beta/mu-opioid, DAMGO EC20, Fluo-4 Ca2+ flux; hits give high values | B-score at 10 µM | hit rate 0.42% among 310,000 | AID 2227;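 active = B-score of calcium response area above 5 SD of library B-scores, with initial fluorescence ratio within 5 SD of library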
TRPC6 act – activates the mouse TRPC6 cation channel; HEK293-TRPC6 membrane potential dye fluorescence; hits give high values; B-score at 10 µM; hit rate 0.13% among 310,000; AID 2550;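 active = B-score of the integrated fluorescence ratio above library mean plus 3 SD, and starting fluorescence ratio within library mean plus 5 SD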;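 note: higher score means more depolarization so channel activation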
TRPC6 inhibitor – inhibitors of mouse TRPC6 channel. B-score at 10 µM. hit rate 1.1% among 310,000. HEK293-TRPC6, membrane potential dye, ACh-evoked depolarization; hits give low values. AID 2553;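 active = B-score under library mean minus 3 SD, initial fluorescence not abnormally high, positive integrated signal ratio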;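 note: B-score derived from integrated fluorescence ratio over the kinetic read; more negative B-score means stronger inhibition of depolarization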
TRPC4 inh – TRPC4 (mouse) channel inhibition. HEK293 TRPC4beta/mu-opioid, DAMGO-evoked Fluo4 calcium flux; hits give low values. B-score at 10 µM. hit rate 0.39% among 300,000. AID 2247;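 active = B-score over 3 SD under the library average, no early fluorescence shift, positive overall ratio signal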
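Assay system: TRPC4beta/mu-opioid receptor HEK293 cell line; compound dosing: single concentration per test compound; detection: Fluo4 Ca2+ flux fluorescence; evaluation: per-well B score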
TRPC4 act – activators of mouse TRPC4 channel; Q9QUQ5; HEK293 TRPC4beta/mu-opioid, Fluo4 calcium fluorescence; hits give high values; B-score at 10 µM; hit rate 0.49% among 310,000; AID 2237;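 active = B-score above 5 SD of library B-scores, and initial fluorescence ratio not above library mean plus 5 SD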;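 note: positive B-score marks a calcium rise read as TRPC4 activation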
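System – HEK293 cells stably co-expressing mouse TRPC4beta and mu-opioid receptor · Signal – Fluo4 calcium-sensitive dye fluorescence, kinetic, 1 Hz baseline · Benchmarks – buffer (low) and maximal DAMGO (high) · Read-out – B score of integrated fluorescence ratio per well · Incubation – dye loading 45 min room temperature, 110 s kinetic read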
Each line names hits and unclear results; the compound was inactive in the other large screens.

COc1ccc(CN2CCN(CC(O)Cn3c4ccccc4c4ccccc43)CC2)cc1 (stereo unspecified)	TRPC4 act 79
CC(C)n1c(CN2CCN(C(=O)c3ccco3)CC2)nc2c1c(=O)n(C)c(=O)n2C	none
NC(=O)C1=C[C@H](C2CCCCC2)C[C@H](OCc2ccc(CO)cc2)O1	none
CCSc1nc2sc3c(c2c(=O)n1-c1ccccc1)CCN(C)C3	none
CC1CC(C)CN(CCCOc2ccccc2[N+](=O)[O-])C1 (stereo unspecified)	TRPC4 act 48
Cc1cccc(NC(=O)CNC(=O)CN2C(=O)NC3(CCCCC3C)C2=O)c1C (stereo unspecified)	TRPC4 potent 17
COC(=O)c1cccc(NC(=O)CC2NCCNC2=O)c1 (stereo unspecified)	none
CCOc1cc(/C=N/NC(=O)c2cccnc2)ccc1OC(=O)c1ccco1	none
O=[N+]([O-])c1ccc(SCCc2ccccn2)cc1	TRPC4 potent 14
Cc1ccc(C(=O)NC(=S)Nc2c(C)ccc3nsnc23)cc1	TRPC4 inh -5
CCOC(=O)C1(CCOc2ccccc2)CCN(Cc2cccc3c2OCO3)CC1	TRPC4 inh -7
O=C(Cc1ccccc1)Nc1ccccc1Sc1ccccc1	TRPC4 inh -6
CCC(c1nnnn1CCc1ccccc1)N(Cc1ccco1)Cc1cc2cccc(C)c2[nH]c1=O (stereo unspecified)	TRPC4 potent 11
O=C1CCC(C(=O)OCC(=O)N2N=C3/C(=C/c4ccccc4)CCCC3C2c2ccccc2)N1 (stereo unspecified)	none
O=[N+]([O-])c1ccccc1Sc1nccn1Cc1ccccc1	none
COc1ccc(NC(=O)c2ccc(Cl)c(S(=O)(=O)NCC3CCCO3)c2)c(OC)c1 (stereo unspecified)	none
Cc1cccc(NC(=S)NC2CC3CCCC(C2)N3Cc2ccccc2)c1C (stereo unspecified)	TRPC4 act 65
O=c1[nH]c(C2CCN(S(=O)(=O)c3ccc(C(F)(F)F)cc3)CC2)nc2c1nnn2Cc1ccccc1	none
COc1cccc(CNCc2ccccn2)c1OC	TRPC4 inh -6, TRPC4 act 63
CCOC(=O)c1c(CC(C)C)csc1N	TRPC4 inh -6
CCCN(CCC)c1nc(NC2CCN(C(=O)OCC)CC2)nc(OC)n1	none
COc1cc(/C=C2\CCC/C(=C\c3ccc(O)c(OC)c3)C2=O)ccc1O	TRPC4 inh -6
CCOC(=O)C1(Cc2ccccc2)CCN(Cc2cnn(C(C)C)c2)CC1	TRPC4 act 55
Cc1ccc(-c2nn(-c3ccccc3)cc2CNCc2ccccc2)cc1	none
Clc1cccc(COn2c(-c3ccc(Cl)cc3Cl)nc3ncccc32)c1	TRPC4 inh -6
c1ccc(CCNc2ccnc3cc4ccccc4cc23)cc1	none
c1ccc(C2Nc3cccc4cccc(c34)N2)cc1	none
O=c1[nH]c2ccc(NCc3ccc(OCc4ccccc4Cl)cc3)cc2[nH]1	none
Cc1cc(C)nc(N/C(=N\S(=O)(=O)Cc2ccccc2)Nc2ccc(F)c(Cl)c2)n1	none
O=S(=O)(c1ccccc1)N1CCNCC1	none
CCOc1ccc(CN2CCN(C(=O)c3ccccc3)CC2)cc1	TRPC4 inh -7
CC1CCC(NC(=O)CCS(=O)(=O)c2ccc3c(c2)NC(=O)C(C)S3)CC1 (stereo unspecified)	none
CCCNC(=O)Nc1ccsc1C(=O)OC	none
COc1cc(CN2CCC(CO)(CCOc3ccccc3)CC2)cc(OC)c1	TRPC4 inh -5
Cc1cc(Nc2ncc(Cl)cc2Cl)n(-c2ccccc2C)n1	TRPC4 inh -7
CC(=O)C1=C(c2ccccc2)NC(=S)NC1c1cc(Cl)c(OC(C)C)c(Cl)c1 (stereo unspecified)	TRPC4 potent 12
COc1cc(/C=C2/C(=O)NN(c3ccc(Cl)c(Cl)c3)C2=O)cc([N+](=O)[O-])c1O	none
CCCCN(CC)CCCNC(=O)c1ccc(CS(=O)(=O)c2ccccc2C)o1	TRPC4 act 68
Cc1cc(/C=C2/C(=O)N(C)C(=S)N2C)ccc1N1CCCC1	none
Cc1ccc(-c2ccc3c(c2)S(=O)(=O)c2ccccc2C3=O)cc1	TRPC4 potent 29
CN(CCc1ccccn1)C(=O)CC1C(=O)NCCN1Cc1cccc(F)c1 (stereo unspecified)	TRPC4 act 186
Cc1ccc(NS(=O)(=O)c2ccc(C(=O)NCc3ccccn3)cc2)cc1	TRPC4 act 44
COCC1CCN(Cc2cn(-c3ccccc3F)nc2-c2cc(C)sc2C)CC1	TRPC4 act 96
COc1cccc(C(C(=O)NC2CCCC2)N(C(=O)c2ccco2)c2ccccc2)c1OC (stereo unspecified)	none
CCNC(=O)COC(=O)C1CCN(S(=O)(=O)c2ccc3c(c2)OCCO3)CC1	none
